Experimental data as given in article PMC5673027 (International Journal of Oncology, 2017).
“Also recorded” adds a separate entry of the source.

Key:
[1] = biological target: CDK1/cyclin B1 (Homo sapiens, UniProt P06493); assay: In vitro CDK1 kinase assay; assay type: biochemical; settings: for inhibition of CDK1 enzyme activity: quantification of band intensities, Fig. 1C/D, H1 histones; for effect on CDK1 enzyme activity (in words): in vitro kinase assay, H1 histone phosphorylation
How it was run: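 Purified CDK1/cyclin B1 complex in kit reaction buffer, pre-incubated with test compound at various concentrations for 10 min at room temperature. Phosphorylation run with 15 µM ATP, 2 µCi [γ-32P]ATP and 5 µg H1 histone at 30°C for 20 min, then stopped with 20 mM EDTA (final). Products resolved by 10% SDS-PAGE and autoradiographed; bands quantified as percent of control. Done 3–6 independent times.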

[2] = biological target: CDK6/cyclin D1 (Homo sapiens, UniProt Q00534); assay: In vitro CDK6 kinase assay; assay type: biochemical; settings: for effect on CDK6 enzyme activity (in words): 0.5 mM (Fig. 7G, H), Rb substrate; for inhibition at 500 µM: read-out: inhibition of CDK6 activity
Sequence of CDK6/cyclin D1 (Q00534 whole entry): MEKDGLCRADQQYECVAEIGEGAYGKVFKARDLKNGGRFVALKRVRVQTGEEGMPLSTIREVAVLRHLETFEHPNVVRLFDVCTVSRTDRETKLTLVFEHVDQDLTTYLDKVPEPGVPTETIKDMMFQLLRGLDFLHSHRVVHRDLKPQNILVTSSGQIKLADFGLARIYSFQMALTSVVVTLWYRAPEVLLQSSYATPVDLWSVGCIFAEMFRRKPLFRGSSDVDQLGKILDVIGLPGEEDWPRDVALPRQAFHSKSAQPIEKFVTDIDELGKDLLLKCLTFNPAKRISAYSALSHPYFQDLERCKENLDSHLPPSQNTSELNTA
Sequence of CDK6/cyclin D1 (P24385 whole entry partner): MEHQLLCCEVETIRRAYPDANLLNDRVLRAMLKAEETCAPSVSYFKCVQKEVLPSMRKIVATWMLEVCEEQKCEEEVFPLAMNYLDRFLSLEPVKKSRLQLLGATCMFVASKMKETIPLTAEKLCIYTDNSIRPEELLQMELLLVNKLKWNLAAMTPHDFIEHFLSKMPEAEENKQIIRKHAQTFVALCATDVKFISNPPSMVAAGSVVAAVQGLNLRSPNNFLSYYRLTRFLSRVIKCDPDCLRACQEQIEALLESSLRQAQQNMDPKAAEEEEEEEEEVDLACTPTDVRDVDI
How it was run: (§1)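 Kinases were purified CDK2/cyclin A2, CDK4/cyclin D1 and CDK6/cyclin D1, each pre-incubated with test compound for 10 min at room temperature, mostly at 0.5 mM, with some dose series. Reaction used 15 µM ATP, 2 µCi [γ-32P]ATP and 5 µg protein substrate (H1 histone for CDK2) at 30°C for 20 min, stopped with 20 mM EDTA. Read by SDS-PAGE autoradiography, bands expressed as percent of control.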

[3] = biological target: CDK4/cyclin D1 (Homo sapiens, UniProt P11802); assay: In vitro CDK4 kinase assay; assay type: biochemical; settings: for effect on CDK4 enzyme activity (in words): 0.5 mM (Fig. 7E, F), Rb substrate
Sequence of CDK4/cyclin D1 (P11802 whole entry): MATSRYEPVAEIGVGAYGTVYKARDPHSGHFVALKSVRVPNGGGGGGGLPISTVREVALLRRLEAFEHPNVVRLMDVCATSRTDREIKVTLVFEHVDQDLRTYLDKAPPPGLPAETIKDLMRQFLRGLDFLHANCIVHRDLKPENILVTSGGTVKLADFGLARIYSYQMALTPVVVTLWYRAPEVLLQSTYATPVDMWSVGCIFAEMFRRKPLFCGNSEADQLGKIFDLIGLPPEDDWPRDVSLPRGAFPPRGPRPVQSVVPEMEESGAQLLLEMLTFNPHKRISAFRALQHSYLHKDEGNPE
Sequence of CDK4/cyclin D1 (P24385 whole entry partner): as the sequence (P24385 whole entry partner) above
How it was run: as §1

[4] = biological target: T1, CDK2/cyclin A2 (Homo sapiens, UniProt P24941); assay: In vitro CDK2 kinase assay; assay type: biochemical; settings: for effect on CDK2 enzyme activity (in words): 0.5 mM (Fig. 7), pre-incubated 10 min, H1 histones
How it was run: as §1

[5] = test system: HCT-116 cells; assay: MTT cytotoxicity assay; assay type: cell-based, human; settings: Homo sapiens, HCT-116, 72 h, read-out: MTT assay HCT-116 72 h (IC50)
How it was run: (§2)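 HCT-116 cells kept in McCoy's 5A with 10% FBS, seeded overnight at 20,000 cells/well, then exposed to test compounds at various concentrations for 72 h. Viability read by MTT. IC50 taken from the concentration series. Experiments repeated 3–6 times independently.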

[6] = MTT cytotoxicity assay; assay type: cell-based, human; settings: human, HCT-116 colorectal carcinoma cells
How it was run: as §2

[7] = biological target: cellular CDK1 in HCT-116 cells (Homo sapiens, UniProt P06493); assay: Acetylation of cellular CDK1 in HCT-116 cells; assay type: cell-based; settings: 0.25–2.5 mM, 12 h
Sequence of cellular CDK1 in HCT-116 cells (P06493 whole entry): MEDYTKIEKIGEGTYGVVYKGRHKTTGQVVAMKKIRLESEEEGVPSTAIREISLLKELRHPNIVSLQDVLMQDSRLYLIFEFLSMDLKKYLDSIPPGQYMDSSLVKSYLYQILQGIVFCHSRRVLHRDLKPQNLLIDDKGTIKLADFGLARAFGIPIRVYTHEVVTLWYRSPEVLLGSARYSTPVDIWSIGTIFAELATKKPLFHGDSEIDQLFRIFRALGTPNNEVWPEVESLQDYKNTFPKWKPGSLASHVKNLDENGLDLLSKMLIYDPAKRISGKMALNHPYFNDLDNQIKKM

[8] = cited from earlier work
[9] = biological target: T1, CDK2/cyclin A2; settings: in vitro kinase assays; cited from earlier work
[10] = CDK1 IC50, Table III, purified CDK1 enzyme
[11] = CDK1 IC50, text, dose-dependent inhibition, Fig. 1E-H

Sequence of CDK1/cyclin B1 (P14635 whole entry): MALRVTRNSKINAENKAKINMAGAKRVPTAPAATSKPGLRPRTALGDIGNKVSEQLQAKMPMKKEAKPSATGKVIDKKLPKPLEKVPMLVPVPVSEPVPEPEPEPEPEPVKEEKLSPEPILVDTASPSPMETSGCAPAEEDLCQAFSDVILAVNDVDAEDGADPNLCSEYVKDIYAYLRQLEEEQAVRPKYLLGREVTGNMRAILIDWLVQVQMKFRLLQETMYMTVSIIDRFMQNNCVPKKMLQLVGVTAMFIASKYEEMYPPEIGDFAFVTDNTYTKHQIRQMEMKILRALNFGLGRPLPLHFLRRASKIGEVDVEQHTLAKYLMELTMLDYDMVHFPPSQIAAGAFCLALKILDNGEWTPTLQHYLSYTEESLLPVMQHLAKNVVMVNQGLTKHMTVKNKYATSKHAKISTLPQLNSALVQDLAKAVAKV
Sequence of CDK1/cyclin B1 (P06493 whole entry): as the sequence (P06493 whole entry) above

O=C(O)c1cccc(O)c1O [2,3-DHBA, 2,3-dihydroxy-benzoic acid]
IC50 [1, 10]: 386 µM | IC50 [1, 11]: 386 µM | inhibition of CDK1 enzyme activity [1]: 55% | effect on CDK6 enzyme activity (in words) [2]: inhibited | inhibition at 500 µM [2]: 28% | effect on CDK4 enzyme activity (in words) [3]: failed to inhibit; also recorded: either no or marginal effect | effect on CDK2 enzyme activity (in words) [4]: did not inhibit; also recorded: either no or marginal effect | IC50 [5]: 1780 µM | IC50 at 72 h [6]: ~1800 µM

O=C(O)c1c(O)cc(O)cc1O [2,4,6-THBA, 2,4,6-trihydroxybenzoic acid]
IC50 [1, 10]: 226 µM | effect on CDK1 enzyme activity (in words) [1]: inhibited | effect on CDK6 enzyme activity (in words) [2]: inhibited | inhibition at 500 µM [2]: 40% | effect on CDK4 enzyme activity (in words) [3]: inhibited | inhibition at 500 µM ([3]; read-out: inhibition of CDK4 activity): 45% | IC50 [4]: ~300 µM | effect on CDK2 enzyme activity (in words) [4]: dose-dependent inhibition; also recorded: inhibited | IC50 [5]: 785 µM | IC50 at 72 h [6]: 800 µM

O=C(O)c1ccc(O)cc1O [2,4-DHBA, 2,4-dihydroxybenzoic acid]
inhibition of CDK1 enzyme activity [1]: 25%

O=C(O)c1cc(O)ccc1O [2,5-DHBA, 2,5-dihydroxybenzoic acid]
inhibition of CDK1 enzyme activity [1]: 22%

O=C(O)c1c(O)cccc1O [2,6-DHBA, 2,6-dihydroxybenzoic acid]
IC50 [1, 10]: 365 µM | IC50 [1, 11]: 365 µM | inhibition of CDK1 enzyme activity [1]: 65% | effect on CDK6 enzyme activity (in words) [2]: inhibited | inhibition at 500 µM [2]: 37% | effect on CDK4 enzyme activity (in words) [3]: failed to inhibit; also recorded: either no or marginal effect | effect on CDK2 enzyme activity (in words) [4]: did not inhibit; also recorded: either no or marginal effect | IC50 [5]: 1950 µM | IC50 at 72 h [6]: 1900 µM

O=C(O)c1cc(O)c(O)c(O)c1 [3,4,5-THBA, gallic acid]
effect on CDK1 enzyme activity (in words) [1]: did not show any inhibitory effect; also recorded: failed to inhibit

O=C(O)c1ccc(O)c(O)c1 [3,4-DHBA]
effect on CDK1 enzyme activity (in words) [1]: did not show any inhibition; also recorded: failed to inhibit

O=C(O)c1cc(O)cc(O)c1 [3,5-DHBA]
effect on CDK1 enzyme activity (in words) [1]: failed to inhibit

Nc1ccc(O)c(C(=O)O)c1 [5-aminosalicylic acid, reference compound]
effect on CDK1 enzyme activity (in words) [1]: did not show any inhibition | effect on CDK1 enzyme activity (in words) ([1]; listed as 5-amino-salicylic acid): failed to inhibit

CC(=O)Oc1ccccc1C(=O)O [Aspirin]
effect on CDK1 enzyme activity (in words) [1]: do not inhibit; also recorded: failed to inhibit | acetylation of cellular CDK1 (in words) [7]: acetylated in aspirin treated samples in a dose-dependent fashion | effect on CDK6 enzyme activity (in words) [2]: did not affect | effect on CDK4 enzyme activity (in words) [3]: failed to inhibit | effect on CDK2 enzyme activity (in words) [4]: did not inhibit | oral bioavailability [8]: 40–50% | effect on CDK2 enzyme activity (in words), previous study [9]: failed to inhibit

O=C(O)c1ccccc1O [Salicylic acid, reference compound]
effect on CDK1 enzyme activity (in words) [1]: do not inhibit; also recorded: failed to inhibit | effect on CDK6 enzyme activity (in words) [2]: did not affect | effect on CDK4 enzyme activity (in words) [3]: failed to inhibit | effect on CDK2 enzyme activity (in words) [4]: did not inhibit | half-life ([8]; depending upon the dose): 4 to 6 h | conjugation with glycine to salicyluric acid ([8]; liver): 20–65% | effect on CDK2 enzyme activity (in words), previous study [9]: failed to inhibit

O=C(O)c1ccccc1 [benzoic acid, reference compound]
effect on CDK1 enzyme activity (in words) [1]: did not show any inhibition; also recorded: failed to inhibit

CN1CC[C@H](c2c(O)cc(O)c3c(=O)cc(-c4ccccc4Cl)oc23)[C@H](O)C1 [flavopiridol, reference compound]
effect on CDK1 enzyme activity (in words) [1]: dose-dependently inhibited
